≈ marks a conversion by molar mass, not a printed value.
How the values were obtained:
[1] = Association constant to Ac2-L-Lys-D-Ala-D-Ala determined at pH 9; Value ranges from 5E4-7.5E4
Bacteroides fragilis [2] = test: Minimum inhibitory concentration of compound was determined against Bacteroides fragilis L 1236; assay type: functional
How it was run: (§1)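 Microbroth dilution MIC (µg/mL) in Wilkins-Chalgren broth, final inoculum 10^5 cfu/mL, incubated 48 h in an anaerobic chamber.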

Bacteroides fragilis [3] = test: Minimum inhibitory concentration of compound was determined against Bacteroides fragilis L 1010; assay type: functional; how it was run: as §1
Bacteroides fragilis [4] = test: Minimum inhibitory concentration of compound was determined against Bacteroides fragilis L 1011; assay type: functional; how it was run: as §1
Escherichia coli [5] = test: Efficacy of compound administered intravenously against Escherichia coli L 47 Septicemia in mouse; assay type: functional; conditions: iv
How it was run: (§2)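 Mouse septicemia from intraperitoneal injection of about 10^4 cells of E. coli L 47, about 100 times the 50% lethal dose. Groups of five to eight mice each got a single dose immediately after infection, by the route stated in the line. ED50 in mg/kg was calculated from percent survivors at each dose on day 7 (Spearman-Kärber).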

Escherichia coli [6] = test: Efficacy of compound administered subcutaneously against Escherichia coli L 47 Septicemia in mouse; assay type: functional; conditions: sc; how it was run: as §2
Enterobacter cloacae [7] = test: Minimum inhibitory concentration of compound was determined against Enterobacter cloacae L 1485; assay type: functional
How it was run: (§3)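 MIC (µg/mL) by microbroth dilution in Iso-Sensitest broth; final inoculum 10^4 cfu/mL; 24 h at 37 °C in air.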

Enterobacter cloacae [8] = test: Minimum inhibitory concentration of compound was determined against Enterobacter cloacae L 1504; assay type: functional; how it was run: as §3
Enterococcus faecalis = test: Minimum inhibitory concentration against Enterococcus faecalis ATCC 7080; assay type: functional
How it was run: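 Microbroth dilution MIC (µg/mL), final inoculum 10^4 cfu/mL, incubated 24 h at 37 °C in air.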

Escherichia coli [9] = test: Minimum inhibitory concentration of compound was determined against Escherichia coli L 1153; assay type: functional; how it was run: as §3
Escherichia coli [10] = test: Minimum inhibitory concentration of compound was determined against Escherichia coli L 1347; assay type: functional; how it was run: as §3
Escherichia coli [11] = test: Minimum inhibitory concentration of compound was determined against Escherichia coli L 1484; assay type: functional; how it was run: as §3
Escherichia coli [12] = test: Minimum inhibitory concentration of compound was determined against Escherichia coli L 1513; assay type: functional; how it was run: as §3
Escherichia coli [13] = test: Minimum inhibitory concentration of compound was determined against Escherichia coli L 1536; assay type: functional; how it was run: as §3
Escherichia coli [14] = test: Minimum inhibitory concentration of compound was determined against Escherichia coli L 1572; assay type: functional; how it was run: as §3
Escherichia coli [15] = test: Minimum inhibitory concentration against Escherichia coli L 47; assay type: functional; how it was run: as §3
Klebsiella pneumoniae [16] = test: Minimum inhibitory concentration of compound was determined against Klebsiella pneumoniae L 1481; assay type: functional; how it was run: as §3
Klebsiella pneumoniae [17] = test: Minimum inhibitory concentration of compound was determined against Klebsiella pneumoniae L 1499; assay type: functional; how it was run: as §3
Mus musculus [18] = species on record: Mus musculus; test: Number of mouse survivors to that of treated with compound; 6 out of 8 survived; assay type: functional
Proteus mirabilis [19] = test: Minimum inhibitory concentration of compound was determined against Proteus mirabilis L 1157; assay type: functional; how it was run: as §3
Proteus mirabilis [20] = test: Minimum inhibitory concentration of compound was determined against Proteus mirabilis L 1356; assay type: functional; how it was run: as §3
Proteus vulgaris [21] = test: Minimum inhibitory concentration against Proteus vulgaris ATCC 881; assay type: functional; how it was run: as §3
Proteus vulgaris [22] = test: Minimum inhibitory concentration of compound was determined against Proteus vulgaris L 1539; assay type: functional; how it was run: as §3
Pseudomonas aeruginosa [23] = test: Minimum inhibitory concentration of compound was determined against Pseudomonas aeruginosa L 1348; assay type: functional; how it was run: as §3
Pseudomonas aeruginosa [24] = test: Minimum inhibitory concentration against Pseudomonas aeruginosa ATCC 10145; assay type: functional; how it was run: as §3
Pseudomonas aeruginosa [25] = test: Minimum inhibitory concentration of compound was determined against Pseudomonas aeruginosa L 1138; assay type: functional; how it was run: as §3
Pseudomonas aeruginosa [26] = test: Minimum inhibitory concentration of compound was determined against Pseudomonas aeruginosa L 1533; assay type: functional; how it was run: as §3
Staphylococcus aureus = test: Minimum inhibitory concentration against Staphylococcus aureus L 165; assay type: functional; how it was run: as §3
Serratia marcescens [27] = test: Minimum inhibitory concentration of compound was determined against Serratia marcescens L 1506; assay type: functional; how it was run: as §3
Salmonella typhimurium = test: Minimum inhibitory concentration of compound was determined against Salmonella Typhimurium L 35; assay type: functional, Salmonella enterica subsp. enterica serovar Typhimurium; conditions: Salmonella enterica; how it was run: as §3
Streptococcus pyogenes [28] = test: Efficacy of compound administered subcutaneously against Streptococcus pyogenes L 49 Septicemia in mouse; assay type: functional; conditions: sc
How it was run: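 Mice were infected intraperitoneally with about 10^5 Strep. pyogenes L 49 cells, about 100 times the 50% lethal dose. Groups of 5–8 mice were treated once right after challenge, by the route stated in the line. ED50 (mg/kg) was derived from percentage survival at each dose on day 7 (Spearman-Kärber).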

Shigella sonnei = test: Minimum inhibitory concentration of compound was determined against Shigella sonnei L 363; assay type: functional; how it was run: as §3
Streptococcus pyogenes [29] = test: Minimum inhibitory concentration of compound was determined against Streptococcus pyogenes L 49 in mouse; assay type: functional
Shigella dysenteriae = test: Minimum inhibitory concentration of compound was determined against Shigella dysentariae L155; assay type: functional
[30] = system: Staphylococcus epidermidis; test: Minimum inhibitory concentration against Staphylococcus epidermidis ATCC 12228; assay type: functional; how it was run: as §3
Serratia marcescens [31] = test: Minimum inhibitory concentration of compound was determined against Serratia marcescens L 1488; assay type: functional; how it was run: as §3
Streptococcus pneumoniae = test: Minimum inhibitory concentration against Streptococcus pneumoniae L 44; assay type: functional
How it was run: (§4)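 MIC (µg/mL) by microbroth dilution in Todd-Hewitt broth, final inoculum 10^4 cfu/mL, incubated 24 h at 37 °C in air.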

[32] = system: Staphylococcus haemolyticus; test: Minimum inhibitory concentration against Staphylococcus haemolyticus L 602; assay type: functional; how it was run: as §3
Streptococcus pyogenes [33] = test: Minimum inhibitory concentration against Streptococcus pyogenes L 49; assay type: functional; how it was run: as §4
Pseudomonas aeruginosa [34] = test: Minimum inhibitory concentration of compound was determined against Pseudomonas aeruginosa L 1498; assay type: functional; how it was run: as §3
Escherichia coli [35] = test: Efficacy of compound administered intravenously against Escherichia coli L47 Septicemia in mouse; assay type: functional; conditions: iv; how it was run: as §2
Escherichia coli [36] = test: Efficacy of compound administered subcutaneously against Escherichia coli L47 Septicemia in mouse; assay type: functional; conditions: sc; how it was run: as §2
Mus musculus [37] = species on record: Mus musculus; test: Number of survivors mouse to that of treated with compound; 7 out of 8 survived; assay type: functional

Compound: NCCCNCCCNCCCNC(=O)[C@H]1NC(=O)[C@H]2NC(=O)[C@H](NC(=O)[C@@H]3NC(=O)[C@H]4NC(=O)[C@@H](Cc5ccc(c(Cl)c5)Oc5cc3cc(c5O)Oc3ccc(cc3Cl)[C@H]2O)NC(=O)[C@H](N)c2ccc(O)c(c2)Oc2cc(O)cc4c2)c2ccc(O)c(c2)-c2c(O)cc(O)cc21
- Ka [1]: 75000 M⁻¹
- MIC (Bacteroides fragilis [2]): 128 µg/mL (≈ 93.5 µM)
- MIC (Bacteroides fragilis [3]): 16 µg/mL (≈ 11.7 µM)
- MIC (Bacteroides fragilis [4]): 32 µg/mL (≈ 23.4 µM)
- ED50 (Escherichia coli [5]): < 40 mg/kg
- ED50 (Escherichia coli [6]): > 200 mg/kg
- MIC (Enterobacter cloacae [7]): 4 µg/mL (≈ 2.92 µM)
- MIC (Enterobacter cloacae [8]): 8 µg/mL (≈ 5.84 µM)
- MIC (Enterococcus faecalis): 0.25 µg/mL (≈ 0.183 µM)
- MIC (Escherichia coli [9]): 1 µg/mL (≈ 0.73 µM)
- MIC (Escherichia coli [10]): 4 µg/mL (≈ 2.92 µM)
- MIC (Escherichia coli [11]): 2 µg/mL (≈ 1.46 µM)
- MIC (Escherichia coli [12]): 2 µg/mL (≈ 1.46 µM)
- MIC (Escherichia coli [13]): 2 µg/mL (≈ 1.46 µM)
- MIC (Escherichia coli [14]): 2 µg/mL (≈ 1.46 µM)
- MIC (Escherichia coli [15]): 0.5 µg/mL (≈ 0.365 µM)
- MIC (Klebsiella pneumoniae [16]): 4 µg/mL (≈ 2.92 µM)
- MIC (Klebsiella pneumoniae [17]): 8 µg/mL (≈ 5.84 µM)
- Survivors (Mus musculus [18]): 6
- MIC (Proteus mirabilis [19]): 128 µg/mL (≈ 93.5 µM)
- MIC (Proteus mirabilis [20]): 32 µg/mL (≈ 23.4 µM)
- MIC (Proteus vulgaris [21]): 64 µg/mL (≈ 46.7 µM)
- MIC (Proteus vulgaris [22]): 32 µg/mL (≈ 23.4 µM)
- MIC (Pseudomonas aeruginosa [23]): 4 µg/mL (≈ 2.92 µM)
- MIC (Pseudomonas aeruginosa [24]): 2 µg/mL (≈ 1.46 µM)
- MIC (Pseudomonas aeruginosa [25]): 32 µg/mL (≈ 23.4 µM)
- MIC (Pseudomonas aeruginosa [26]): 64 µg/mL (≈ 46.7 µM)
- MIC (Staphylococcus aureus): 0.063 µg/mL (≈ 0.046 µM)
- MIC (Serratia marcescens [27]): 8 µg/mL (≈ 5.84 µM)
- MIC (Salmonella typhimurium): 4 µg/mL (≈ 2.92 µM)
- ED50 (Streptococcus pyogenes [28]): 0.72 mg/kg
- MIC (Shigella sonnei): 2 µg/mL (≈ 1.46 µM)
- MIC (Streptococcus pyogenes [29]): 0.06 µg/mL (≈ 0.0438 µM)
- MIC (Shigella dysenteriae): 1 µg/mL (≈ 0.73 µM)
- MIC [30]: 0.016 µg/mL (≈ 0.0117 µM)
- MIC (Serratia marcescens [31]): 8 µg/mL (≈ 5.84 µM)
- MIC (Streptococcus pneumoniae): 0.125 µg/mL (≈ 0.0913 µM)
- MIC [32]: 0.063 µg/mL (≈ 0.046 µM)
- MIC (Streptococcus pyogenes [33]): 0.063 µg/mL (≈ 0.046 µM)
- MIC (Pseudomonas aeruginosa [34]): 64 µg/mL (≈ 46.7 µM)

Compound: NCCCN(CCCN)CCCNC(=O)[C@H]1NC(=O)[C@H]2NC(=O)[C@H](NC(=O)[C@@H]3NC(=O)[C@H]4NC(=O)[C@@H](Cc5ccc(c(Cl)c5)Oc5cc3cc(c5O)Oc3ccc(cc3Cl)[C@H]2O)NC(=O)[C@H](N)c2ccc(O)c(c2)Oc2cc(O)cc4c2)c2ccc(O)c(c2)-c2c(O)cc(O)cc21
- ED50 (Escherichia coli [35]): < 40 mg/kg
- ED50 (Escherichia coli [36]): 40 mg/kg
- MIC (Enterococcus faecalis): 0.125 µg/mL (≈ 0.0913 µM)
- MIC (Escherichia coli [15]): 1 µg/mL (≈ 0.73 µM)
- Survivors (Mus musculus [37]): 7
- MIC (Proteus vulgaris [21]): 128 µg/mL (≈ 93.5 µM)
- MIC (Pseudomonas aeruginosa [24]): 8 µg/mL (≈ 5.84 µM)
- MIC (Staphylococcus aureus): 0.125 µg/mL (≈ 0.0913 µM)
- ED50 (Streptococcus pyogenes [28]): 0.72 mg/kg
- MIC (Streptococcus pyogenes [29]): 0.06 µg/mL (≈ 0.0438 µM)
- MIC [30]: 0.008 µg/mL (≈ 0.00584 µM)
- MIC (Streptococcus pneumoniae): 0.125 µg/mL (≈ 0.0913 µM)
- MIC [32]: 0.063 µg/mL (≈ 0.046 µM)
- MIC (Streptococcus pyogenes [33]): 0.063 µg/mL (≈ 0.046 µM)

Source: ChEMBL document CHEMBL1125337, “Synthesis and antibacterial activity of a series of basic amides of teicoplanin and deglucoteicoplanin with polyamines” (J Med Chem, 1992)
